These results are taken from ChEMBL document CHEMBL1938276, “Design and synthesis of 2-heterocyclyl-3-arylthio-1H-indoles as potent tubulin polymerization and cell growth inhibitors with improved metabolic stability” (J Med Chem, 2011).

The structures appear in SMILES notation. The source made the active and inactive calls. No cut-off for these calls is given here. Where only a bound is given, the exact number is not on record here.

Data set [1] concerns Liver. The data set can be described thus: Metabolic stability in mouse liver microsomes assessed as compound remaining after 30 mins by LC-Ms/Ms analysis. As to conditions: 0.5 h. The class given is ADME, Microsome. An outline of the steps:
(§1)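 Compound at 1 μM final, in duplicate, preincubated 10 min at 37 °C with liver microsomes (0.5 mg/mL final) in potassium phosphate buffer pH 7.4 with 3 mM MgCl2; started with NADP/glucose-6-phosphate/G6P dehydrogenase. Samples taken 0–30 min, quenched in acetonitrile, quantified by LC-MS/MS; percent remaining at 30 min versus time zero peak area; no-cofactor control included.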

For data set [2], the system named is Liver microsomes. The data set can be described thus: Metabolic stability in human liver microsomes assessed as compound remaining after 30 mins by LC-MS/MS analysis. It counts as ADME, Microsome. As to conditions: 0.5 h. An outline of the steps: as §1
For data set [3], the system named is OVCAR-8. The data set can be described thus: cells. As to conditions: Homo sapiens, OVCAR-8, 96 h.
Data set [4] can be described thus: Growth inhibition of doxorubicin-resistant human NCI-ADR-RES cells overexpressing P-glycoprotein after 96 hrs. It counts as functional, cell-based.
Data set [5] has as its system HeLa. The data set can be described thus: Induction apoptosis in human HeLa cells at 10 nM after 24 hrs by Annexin V-based flow cytometry analysis. It counts as functional, cell-based. For orientation: Flow cytometry measures light scatter and fluorescence of single cells or particles in a stream.
The test system of data set [6] is HeLa. The data set can be described thus: Induction apoptosis in human HeLa cells at 20 nM after 24 hrs by Annexin V-based flow cytometry analysis.
Data set [7] concerns HeLa. The data set can be described thus: Induction apoptosis in human HeLa cells at 20 nM after 24 hrs by Annexin V-based flow cytometry analysis. The class given is functional, cell-based.
Data set [8] relates to HeLa. The data set can be described thus: Induction of mitotic arrest in human HeLa cells assessed as accumulation at G2/M phase at 2 to 20 nM after 24 hrs by flow cytometry analysis relative to control. The class given is functional, cell-based.
For data set [9], the system named is HeLa. The data set can be described thus: Cell cycle arrest in human HeLa cells assessed as accumulation at G2/M phase at 20 nM after 24 hrs by propidium iodide staining based flow cytometry analysis (reference value: 0.10 %). The class given is functional.
Data set [10] relates to HeLa. The data set can be described thus: Induction apoptosis in human HeLa cells assessed as caspase -3 activity at 100 nM after 24 hrs by single-cell immunofluorescence assay. The class given is functional, cell-based.
In data set [11] the test system is Mus musculus. The data set can be described thus: Volume of distribution at steady state in nude CD-1 mouse at 5 mg/kg, iv and 15 mg/kg, po by UPLC analysis. The class given is ADME, organism-based. As to conditions: in vivo. An outline of the steps:
(§2)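 Male nude CD-1 mice, 4 weeks old; single iv rapid bolus 5 mg/kg in 3% DMSO + 30% PEG400 + 0.9% NaCl, or oral gavage 15 mg/kg in 5% DMSO + 20% PEG400 + water. Blood sampled at multiple times after dosing; plasma proteins precipitated, samples stored at −80 °C, quantified by UPLC-ESI triple-quadrupole MS/MS.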

A short description of data set [12]: Cmax in nude CD-1 mouse at 15 mg/kg, po by UPLC analysis. It counts as ADME, organism-based. Further details: dose 15 mg/kg, route oral. The note with it: in vivo. In outline: as §2
A short description of data set [13]: Tmax in nude CD-1 mouse at 15 mg/kg, po by UPLC analysis. The class given is ADME, organism-based. Further details: dose 15 mg/kg, route oral. As to conditions: in vivo. An outline of the steps:
as §2

Data set [14] is described as follows: AUC ( 0 to infinity) in nude CD-1 mouse at 15 mg/kg, po by UPLC analysis. It counts as ADME, organism-based. Further details: time infinity, dose 15 mg/kg, route oral. As to conditions: plasma. An outline of the steps: as §2
A short description of data set [15]: Cmax in nude CD-1 mouse at 5 mg/kg, iv by UPLC analysis. Further details: dose 5 mg/kg, route intravenous. As to conditions: in vivo. The class given is ADME, organism-based. An outline of the steps:
as §2

In data set [16] the test system is Mus musculus. The data set can be described thus: Oral bioavailability in nude CD-1 mouse at 15 mg/kg by UPLC analysis. It counts as ADME, organism-based. The note with it: in vivo. An outline of the steps:
as §2

A short description of data set [17]: AUC ( 0 to infinity) in nude CD-1 mouse at 5 mg/kg, iv by UPLC analysis. The note with it: plasma. Further details: time infinity, dose 5 mg/kg, route intravenous. The class given is ADME, organism-based. In outline:
as §2

Data set [18] concerns HUVEC. The data set can be described thus: Growth inhibition of HUVEC cells after 48 hrs by MTT assay. The class given is cell-based. The note with it: Homo sapiens. (In general: Formazan colour is commonly taken as a measure of viable cells.)
The test system of data set [19] is HT-29. The data set can be described thus: Antiproliferative activity against human HT-29 cells assessed as growth inhibition after 48 hrs by MTT assay. It counts as functional, cell-based. As to conditions: HT-29, 48 h.
Data set [20] relates to A549. The data set can be described thus: Antiproliferative activity against human A549 cells assessed as growth inhibition after 48 hrs by MTT assay. The note with it: A549, 48 h.
Data set [21] concerns A10. The data set can be described thus: Growth inhibition of rat A10 cells after 48 hrs by MTT assay. As to conditions: A10, 48 h. The class given is cell-based.
Data set [22] can be described thus: Growth inhibition of human HSMC cells after 48 hrs by MTT assay. It counts as cell-based.
Data set [23] can be described thus: Growth inhibition of potorous tridactylus PtK2 cells after 48 hrs by MTT assay. As to conditions: PtK2, 48 h. The class given is cell-based.

Consider `CCOc1ccc2ccc(=O)oc2c1` [ETHOXYCOUMARIN], for which the Stability turned out to be 0.07% in data set [1] and 6.6% in [2].

What is called IC50 is the concentration at which inhibition is half-maximal. As for `CC(=O)O[C@H]1C(=O)[C@@]2(C)[C@H]([C@H](OC(=O)c3ccccc3)[C@]3(O)C[C@H](OC(=O)[C@H](O)[C@@H](NC(=O)c4ccccc4)c4ccccc4)C(C)=C1C3(C)C)[C@]1(OC(C)=O)CO[C@@H]1C[C@@H]2O` [PACLITAXEL], inhibition in data set [3] was half-maximal at 2 nM (IC50).

In the case of `CCC1=C[C@@H]2CN(C1)Cc1c([nH]c3ccccc13)[C@@](C(=O)OC)(c1cc3c(cc1OC)N(C)[C@H]1[C@@](O)(C(=O)OC)[C@H](OC(C)=O)[C@]4(CC)C=CCN5CC[C@]31[C@@H]54)C2` [VINORELBINE], in data set [4], 5000 nM corresponded to half-maximal inhibition (IC50).

Regarding `CC[C@]1(O)C[C@@H]2CN(CCc3c([nH]c4ccccc34)[C@@](C(=O)OC)(c3cc4c(cc3OC)N(C)[C@H]3[C@@](O)(C(=O)OC)[C@H](OC(C)=O)[C@]5(CC)C=CCN6CC[C@]43[C@@H]65)C2)C1` [VINBLASTINE], the result in data set [5], in [6], in [7], in data set [8] and in data set [10] was Active. Moreover, the IC50 in data set [3] was found to be 15 nM. Besides, in [9], the Activity came out at 80%.

The term Cmax denotes the peak of the concentration-time curve. As usually defined, the Tmax is the time at which the peak concentration occurs. Usually AUC(0-inf) stands for the area under the concentration-time curve extrapolated to infinity. A higher AUC(0-inf) goes with more exposure. For `COc1cc(Sc2c(-c3cc[nH]c3)[nH]c3ccccc23)cc(OC)c1OC`, the Vdss in [11] worked out at 1.59 L/kg. The Cmax in data set [12] was 1340 ng/mL; in data set [15], 35.7 ng/mL. Also, the Tmax in data set [13] is 2 h. The total exposure AUC(0-inf) is 9720 ng·h/mL in data set [14] and 2910 ng·h/mL in data set [17]. In addition, the F in data set [16] came out at 110%.

For the molecule `COc1ccc(/C=C\c2cc(OC)c(OC)c(OC)c2)cc1O` [COMBRETASTATIN A4], the IC50 is 1 nM in data set [18]; over 10000 nM in data set [19]; over 10000 nM in data set [20]; 1 nM in data set [21]; 5 nM in data set [22]; 3 nM in data set [23]. The outcome in data set [5], in data set [6], in data set [7], in data set [8] and in [10] was Active. Also, the Activity in data set [9] is on record as 80%.
